Measurements: ChEMBL document CHEMBL1121367, “Synthesis and antiallergic properties of some 4H,5H-pyrano[3,2-c][1]benzopyran-4-one, 4H,5H-[1]benzothiopyrano[4,3-b]pyran-4-one, and 1,4-dihydro-5h-[1]benzothiopyrano[4,3-b]pyridin-4-one derivatives” (1980)

How the values were obtained:
Rattus norvegicus [1] = test: In vivo inhibition of passive cutaneous anaphylaxis in rats when administered i.p.; format: functional; settings: ip, read-out: ID50 (the source's name)
Summary of the method: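 Adult male Charles River rats (140-160 g, six per group) were sensitized intradermally at two sites with rat serum containing reaginic antibodies to chicken ovalbumin. After 48 h they were challenged iv with 10 mg/kg ovalbumin in 1% Evans blue. Compound was given ip 15 min before challenge. Bluing area was measured 30 min later, and percent inhibition was calculated. ID50 was read graphically from the dose-response curve.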

Rattus norvegicus [2] = test: In vivo inhibition of passive cutaneous anaphylaxis in rats when administered i.v.; format: functional; settings: iv, read-out: ID50 (the source's name)
Summary of the method: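 Rats (adult male Charles River, 140-160 g, six per group) were sensitized intradermally at two sites with reaginic rat antiserum to chicken ovalbumin. After 48 h, compound at 30, 10 or 3 mg/kg iv was given simultaneously with the iv challenge of 10 mg/kg ovalbumin in 1% Evans blue. Dermal bluing area was measured at 30 min, and percent inhibition was calculated. ID50 was taken graphically from the dose-response curve.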

SMILES: CC1Sc2ccccc2-c2oc(C(=O)O)cc(=O)c21.NCCO (stereo not drawn)
- ED50 (Rattus norvegicus [1]): 29 mg/kg
- ED50 (Rattus norvegicus [2]): 8.4 mg/kg

SMILES: CCCCc1ccc2c(c1)-c1nc(C(=O)O)cc(O)c1CS2.NCCO
- ED50 (Rattus norvegicus [1]): 20 mg/kg
- ED50 (Rattus norvegicus [2]): 12 mg/kg

SMILES: O=c1c(CO)coc2c1CSc1ccccc1-2
- ED50 (Rattus norvegicus [1]): > 30 mg/kg
- ED50 (Rattus norvegicus [2]): > 30 mg/kg

SMILES: Cc1ccc2c(c1)-c1oc(C(=O)O)cc(=O)c1CS2.NCCO
- ED50 (Rattus norvegicus [1]): > 30 mg/kg
- ED50 (Rattus norvegicus [2]): 19 mg/kg

SMILES: O=c1c(CO)coc2c1COc1ccccc1-2
- ED50 (Rattus norvegicus [1]): 23 mg/kg

SMILES: Cc1c(-c2nn[nH]n2)oc2c(c1=O)CS(=O)(=O)c1ccccc1-2
- ED50 (Rattus norvegicus [1]): 100 mg/kg

SMILES: CCC(C)c1ccc2c(c1)-c1oc(C(=O)O)cc(=O)c1CS2.NCCO (stereo not drawn)
- ED50 (Rattus norvegicus [1]): > 30 mg/kg
- ED50 (Rattus norvegicus [2]): 25 mg/kg

SMILES: NCCO.O=C(O)c1cc(=O)c2c(o1)-c1cc(Cl)ccc1SC2
- ED50 (Rattus norvegicus [1]): > 100 mg/kg
- ED50 (Rattus norvegicus [2]): 28 mg/kg

SMILES: NCCO.O=C(O)c1cc(=O)c2c(o1)-c1ccccc1SC2
- ED50 (Rattus norvegicus [1]): > 100 mg/kg
- ED50 (Rattus norvegicus [2]): 25 mg/kg

SMILES: NCCO.O=C(O)c1cc(O)c2c(n1)-c1ccccc1SC2
- ED50 (Rattus norvegicus [1]): > 30 mg/kg
- ED50 (Rattus norvegicus [2]): 5.3 mg/kg

SMILES: NCCO.O=C(O)c1cc(=O)c2c(o1)-c1ccccc1S(=O)(=O)C2
- ED50 (Rattus norvegicus [1]): > 100 mg/kg
- ED50 (Rattus norvegicus [2]): > 30 mg/kg

SMILES: Cc1ccc(Cl)c2c1SCc1c(O)cc(C(=O)O)nc1-2.NCCO
- ED50 (Rattus norvegicus [1]): > 30 mg/kg
- ED50 (Rattus norvegicus [2]): > 30 mg/kg

SMILES: CCC(C)c1ccc2c(c1)-c1nc(C(=O)O)cc(O)c1CS2.NCCO (stereo not drawn)
- ED50 (Rattus norvegicus [1]): 27 mg/kg
- ED50 (Rattus norvegicus [2]): 8.2 mg/kg

SMILES: CCCCc1ccc2c(c1)-c1oc(C(=O)O)cc(=O)c1CS2.NCCO
- ED50 (Rattus norvegicus [1]): > 30 mg/kg
- ED50 (Rattus norvegicus [2]): 19 mg/kg

SMILES: Cc1ccc2c(c1)-c1nc(C(=O)O)cc(O)c1CS2.NCCO
- ED50 (Rattus norvegicus [1]): 34 mg/kg
- ED50 (Rattus norvegicus [2]): 6.9 mg/kg

SMILES: NCCO.O=C(O)c1cc(O)c2c(n1)-c1cc(Cl)ccc1SC2
- ED50 (Rattus norvegicus [1]): 33 mg/kg
- ED50 (Rattus norvegicus [2]): 3.3 mg/kg

SMILES: CCC(C)c1ccc2c(c1)-c1nc(C(=O)O)cc(O)c1CS2(=O)=O (stereo not drawn)
- ED50 (Rattus norvegicus [1]): > 30 mg/kg
- ED50 (Rattus norvegicus [2]): > 30 mg/kg

SMILES: Cc1c(-c2nn[nH]n2)oc2c(c1=O)CSc1ccccc1-2
- ED50 (Rattus norvegicus [1]): > 30 mg/kg

SMILES: Cc1ccc(Cl)c2c1SCc1c-2oc(C(=O)O)cc1=O.NCCO
- ED50 (Rattus norvegicus [1]): > 100 mg/kg
- ED50 (Rattus norvegicus [2]): 30 mg/kg

SMILES: O=C([O-])c1cc(=O)c2c(o1)-c1ccccc1OC2.[K+]
- ED50 (Rattus norvegicus [2]): 12 mg/kg

SMILES: O=C([O-])c1cc(=O)c2c(OCC(O)COc3cccc4oc(C(=O)[O-])cc(=O)c34)cccc2o1.[Na+].[Na+] [CROMOLYN SODIUM]
- ED50 (Rattus norvegicus [1]): 16.6 mg/kg
- ED50 (Rattus norvegicus [2]): 1 mg/kg
